According to ChEMBL document CHEMBL1141699, “Design, synthesis, and antibacterial activities of novel 3,6-bicyclolide oximes: length optimization and zero carbon linker oximes” (2008):
Converted amounts (≈) assume the structure as drawn.

Columns and labels:
Assay type in all cases: functional
Staphylococcus aureus [1] = experiment: Antibacterial activity against MLSB-resistant Staphylococcus aureus 27660 expressing ermA by broth-microdilution method
In short: (§1)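 MIC (µg/ml) by broth microdilution following CLSI standards.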

Staphylococcus aureus [2] = experiment: Antibacterial activity against methicillin-resistant Staphylococcus aureus 33591 by broth-microdilution method; in short: as §1
Haemophilus influenzae [3] = experiment: Antibacterial activity against ampicillin-resistant Haemophilus influenzae 33929 expressing beta-lactamase by broth-microdilution method; in short: as §1
Streptococcus pyogenes [4] = experiment: Antibacterial activity against erythromycin-susceptible Streptococcus pyogenes 19615 by broth-microdilution method
In short: (§2)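 MICs were determined by broth microdilution following CLSI standards and reported in µg/ml.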

Streptococcus pneumoniae [5] = experiment: Antibacterial activity against erythromycin-susceptible Streptococcus pneumoniae 49619 by broth-microdilution method; in short: as §1
Streptococcus pyogenes [6] = experiment: Antibacterial activity against MLSB-resistant Streptococcus pyogenes 2912 expressing ermA by broth-microdilution method; in short: as §1
Streptococcus pneumoniae [7] = experiment: Antibacterial activity against MLSB-resistant Streptococcus pneumoniae 700906 expressing erm by broth-microdilution method; in short: as §1
Moraxella catarrhalis = experiment: Antibacterial activity against Moraxella catarrhalis by broth-microdilution method; in short: as §2
Staphylococcus aureus [8] = experiment: Antibacterial activity against erythromycin-susceptible Staphylococcus aureus 29213 by broth-microdilution method; settings: ATCC29213; in short: as §1
Haemophilus influenzae [9] = experiment: Antibacterial activity against ampicillin-susceptible Haemophilus influenzae by broth-microdilution method
Streptococcus pneumoniae [10] = experiment: Antibacterial activity against efflux-resistant Streptococcus pneumoniae 7701 expressing mefA by broth-microdilution method; in short: as §1
Streptococcus pyogenes [11] = experiment: Antibacterial activity against efflux-resistant Streptococcus pyogenes 1323 expressing mefA by broth-microdilution method; in short: as §1

Compound	MIC (Staphylococcus aureus [1]) [µg/mL]	MIC (Staphylococcus aureus [2]) [µg/mL]	MIC (Haemophilus influenzae [3]) [µg/mL]	MIC (Streptococcus pyogenes [4]) [µg/mL]	MIC (Streptococcus pneumoniae [5]) [µg/mL]	MIC (Streptococcus pyogenes [6]) [µg/mL]	MIC (Streptococcus pneumoniae [7]) [µg/mL]	MIC (Moraxella catarrhalis) [µg/mL]	MIC (Staphylococcus aureus [8]) [µg/mL]	MIC (Haemophilus influenzae [9]) [µg/mL]	MIC (Streptococcus pneumoniae [10]) [µg/mL]	MIC (Streptococcus pyogenes [11]) [µg/mL]
CC[C@H]1OC(=O)[C@H](C)[C@H]2OC/C(=N\Oc3cccc(Cl)c3)CCO[C@](C)(C[C@@H](C)C(=O)[C@H](C)[C@H]3NC(=O)O[C@@]31C)[C@H](O[C@@H]1O[C@H](C)C[C@H](N(C)C)[C@H]1O)[C@H]2C	≤ 0.06	32 (≈ 40.3 µM)	2 (≈ 2.52 µM)	≤ 0.06	≤ 0.06	1 (≈ 1.26 µM)	8 (≈ 10.1 µM)	≤ 0.06	≤ 0.06	2 (≈ 2.52 µM)		
CC[C@H]1OC(=O)[C@H](C)[C@H]2OC/C(=N\Oc3ccccc3Cl)CCO[C@](C)(C[C@@H](C)C(=O)[C@H](C)[C@H]3NC(=O)O[C@@]31C)[C@H](O[C@@H]1O[C@H](C)C[C@H](N(C)C)[C@H]1O)[C@H]2C	≤ 0.06	64 (≈ 80.6 µM)	2 (≈ 2.52 µM)	≤ 0.06	≤ 0.06	4 (≈ 5.04 µM)	32 (≈ 40.3 µM)	≤ 0.06	≤ 0.06	2 (≈ 2.52 µM)		
CC[C@H]1OC(=O)[C@H](C)[C@H]2OC/C(=N\OCCCCc3ccccc3)CCO[C@](C)(C[C@@H](C)C(=O)[C@H](C)[C@H]3NC(=O)O[C@@]31C)[C@H](O[C@@H]1O[C@H](C)C[C@H](N(C)C)[C@H]1O)[C@H]2C	0.25 (≈ 0.306 µM)	64 (≈ 78.4 µM)	4 (≈ 4.9 µM)	≤ 0.06	≤ 0.06	16 (≈ 19.6 µM)	4 (≈ 4.9 µM)	0.25 (≈ 0.306 µM)	0.25 (≈ 0.306 µM)	8 (≈ 9.8 µM)	0.125 (≈ 0.153 µM)	0.25 (≈ 0.306 µM)
CC[C@H]1OC(=O)[C@H](C)[C@H]2OC/C(=N\OCCc3ccccc3)CCO[C@](C)(C[C@@H](C)C(=O)[C@H](C)[C@H]3NC(=O)O[C@@]31C)[C@H](O[C@@H]1O[C@H](C)C[C@H](N(C)C)[C@H]1O)[C@H]2C	0.125 (≈ 0.159 µM)	> 64	2 (≈ 2.54 µM)	≤ 0.06	≤ 0.06	8 (≈ 10.2 µM)	16 (≈ 20.3 µM)	≤ 0.06	0.125 (≈ 0.159 µM)	2 (≈ 2.54 µM)		0.125 (≈ 0.159 µM)
CC[C@H]1OC(=O)[C@H](C)[C@H]2OC/C(=N\Oc3ccc(-c4ccccc4)cc3)CCO[C@](C)(C[C@@H](C)C(=O)[C@H](C)[C@H]3NC(=O)O[C@@]31C)[C@H](O[C@@H]1O[C@H](C)C[C@H](N(C)C)[C@H]1O)[C@H]2C	0.5 (≈ 0.598 µM)	16 (≈ 19.1 µM)	8 (≈ 9.57 µM)	≤ 0.06	≤ 0.06	2 (≈ 2.39 µM)	0.25 (≈ 0.299 µM)	1 (≈ 1.2 µM)	0.5 (≈ 0.598 µM)	8 (≈ 9.57 µM)	0.125 (≈ 0.15 µM)	0.25 (≈ 0.299 µM)
CC[C@H]1OC(=O)[C@H](C)[C@H]2OC/C(=N\OCc3ccccc3)CCO[C@](C)(C[C@@H](C)C(=O)[C@H](C)[C@H]3NC(=O)O[C@@]31C)[C@H](O[C@@H]1O[C@H](C)C[C@H](N(C)C)[C@H]1O)[C@H]2C	≤ 0.06	> 64	2 (≈ 2.58 µM)	≤ 0.06	≤ 0.06	4 (≈ 5.17 µM)	> 64	≤ 0.06	≤ 0.06	2 (≈ 2.58 µM)		0.125 (≈ 0.162 µM)
CC[C@H]1OC(=O)[C@H](C)[C@H]2OC/C(=N\Oc3ccc(Cl)cc3)CCO[C@](C)(C[C@@H](C)C(=O)[C@H](C)[C@H]3NC(=O)O[C@@]31C)[C@H](O[C@@H]1O[C@H](C)C[C@H](N(C)C)[C@H]1O)[C@H]2C	≤ 0.06	> 64	4 (≈ 5.04 µM)	≤ 0.06	≤ 0.06	2 (≈ 2.52 µM)	16 (≈ 20.1 µM)	≤ 0.06	≤ 0.06	4 (≈ 5.04 µM)		
CC[C@H]1OC(=O)[C@H](C)[C@H]2OC/C(=N\Oc3cccnc3)CCO[C@](C)(C[C@@H](C)C(=O)[C@H](C)[C@H]3NC(=O)O[C@@]31C)[C@H](O[C@@H]1O[C@H](C)C[C@H](N(C)C)[C@H]1O)[C@H]2C	0.125 (≈ 0.164 µM)	> 64	1 (≈ 1.31 µM)	≤ 0.06	0.125 (≈ 0.164 µM)	4 (≈ 5.26 µM)	16 (≈ 21 µM)	≤ 0.06	0.125 (≈ 0.164 µM)	1 (≈ 1.31 µM)	0.125 (≈ 0.164 µM)	0.25 (≈ 0.329 µM)
CC[C@H]1OC(=O)[C@H](C)[C@H]2OC/C(=N\OCCCc3ccccc3)CCO[C@](C)(C[C@@H](C)C(=O)[C@H](C)[C@H]3NC(=O)O[C@@]31C)[C@H](O[C@@H]1O[C@H](C)C[C@H](N(C)C)[C@H]1O)[C@H]2C	0.125 (≈ 0.156 µM)	> 64	2 (≈ 2.49 µM)	≤ 0.06	≤ 0.06	8 (≈ 9.97 µM)	4 (≈ 4.99 µM)	0.125 (≈ 0.156 µM)	0.125 (≈ 0.156 µM)	2 (≈ 2.49 µM)		
CC[C@H]1OC(=O)[C@H](C)[C@H]2OC/C(=N\Oc3ccccc3)CCO[C@](C)(C[C@@H](C)C(=O)[C@H](C)[C@H]3NC(=O)O[C@@]31C)[C@H](O[C@@H]1O[C@H](C)C[C@H](N(C)C)[C@H]1O)[C@H]2C	≤ 0.06	> 64	1 (≈ 1.32 µM)	≤ 0.06	≤ 0.06	4 (≈ 5.26 µM)	32 (≈ 42.1 µM)	≤ 0.06	≤ 0.06	2 (≈ 2.63 µM)		
CC[C@H]1OC(=O)[C@H](C)[C@H]2OC/C(=N\Oc3cccc(-c4ccccc4)c3)CCO[C@](C)(C[C@@H](C)C(=O)[C@H](C)[C@H]3NC(=O)O[C@@]31C)[C@H](O[C@@H]1O[C@H](C)C[C@H](N(C)C)[C@H]1O)[C@H]2C	0.125 (≈ 0.15 µM)	4 (≈ 4.78 µM)	4 (≈ 4.78 µM)	≤ 0.06	≤ 0.06	4 (≈ 4.78 µM)	2 (≈ 2.39 µM)	0.125 (≈ 0.15 µM)	0.125 (≈ 0.15 µM)	4 (≈ 4.78 µM)		0.125 (≈ 0.15 µM)
